How the values were obtained:
Phosphodiesterase 4 = Phosphodiesterase 4 (Homo sapiens, UniProt P27815+Q08499+Q07343+Q08493); assay: Inhibition activity against human monocyte derived PDE4 catalytic activity (LPDE4); format: protein assay
Cavia porcellus [1] = assay: Antigen-induced bronchoconstriction in guinea pigs after iv administration 10 min pre-treatment; format: functional; conditions: read-out: ID50 (the source's name)
Outline: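 Anesthetized guinea pigs, compound given intravenously, with bronchoconstriction provoked by antigen challenge.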

Cavia porcellus [2] = assay: Antigen-induced bronchoconstriction in guinea pigs after peroral administration 1 hour pre-treatment; format: functional; conditions: po, read-out: ID50 (the source's name)
Mus musculus [3] = assay: Reversal of reserpine-induced hypothermia in the mouse on peroral administration; format: functional; conditions: po
[4] = The value for hypothermia against antigen provocation (po); conditions: in vivo
Canis familiaris [5] = species: Canis familiaris; assay: Emetic effect in dogs; format: functional; conditions: Canis lupus familiaris
Mus musculus [6] = species: Mus musculus; assay: Inhibition of lipopolysaccharide (LPS)-induced TNF alpha generation in mouse; format: functional; conditions: read-out: ID50 (the source's name)
Outline: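 Human monocytes adoptively transferred into mice, then LPS challenge. Compound dosed orally; human TNFα generation measured. ID50 taken from the mean response of three to eight animals.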

Oryctolagus cuniculus = species: Oryctolagus cuniculus; assay: Stimulation of acid secretion from rabbit parietal glands; format: functional
[7] = (§1) Inhibition of lipopolysaccharide (LPS)-induced TNF alpha release by human monocytes; format: functional
Mus musculus [8] = species: Mus musculus; assay: Reversal of reserpine-induced hypothermia in mouse by peroral dose; format: functional; conditions: po
Mus musculus [9] = species: Mus musculus; assay: Reversal of reserpine-induced hypothermia in the mouse; format: functional
Canis familiaris [10] = assay: Emetic effect in dogs by intravenous administration; format: functional; conditions: Canis lupus familiaris
Homo sapiens = species: Homo sapiens; assay: as §1; format: functional

IC50 (Phosphodiesterase 4)	SMILES	ED50 (Cavia porcellus [1])	also measured
320 nM	COc1ccc(C2(C(N)=O)CCC(=O)CC2)cc1OC1CCCC1		
80 nM	C#CC1(c2ccc(OC)c(OC3CCCC3)c2)CCC(=O)CC1		
340 nM	COc1ccc(C2(C=O)CCC(=O)CC2)cc1OC1CCCC1		
1180 nM	COc1ccc(C2(CF)CCC(=O)CC2)cc1OC1CCCC1		
740 nM	COc1ccc(C2(C#N)CCC(c3nnn[nH]3)CC2)cc1OC1CCCC1 (stereo not given)		
120 nM	COc1ccc(C2CCC(=O)CC2)cc1OC1CCCC1		
44 nM	COc1ccc(C2(C#N)CCC(=O)CC2)cc1OC1CCCC1		
2500 nM	COc1ccc(C2(CO)CCC(=O)CC2)cc1OC1CCCC1		

More lines, now with the values behind:

SMILES	IC50 (Phosphodiesterase 4)	ED50 (Cavia porcellus [1])	also measured
COc1ccc(C2CCC(C(=O)O)CC2)cc1OC1CCCC1 (stereo not given)	1200 nM		
COc1ccc(C2CCC(C(=O)O)C2)cc1OC1CCCC1 (stereo not given)	1200 nM	0.5 mg/kg	ED50 (Cavia porcellus [2]): 3 mg/kg; ED50 (Mus musculus [3]): 0.5 mg/kg; selectivity ratio [4]: 0.17
COc1ccc([C@@H]2CC(=O)N(Cc3ccc(N)cc3)C2)cc1OC1CCCC1	195 nM	10 mg/kg	
COc1ccc([C@@H]2CNC(=O)C2)cc1OC1CCCC1 [(-)-ROLIPRAM]		0.2 mg/kg	ED50 (Canis familiaris [5]): 0.04 mg/kg; ED50 (Cavia porcellus [2]): 2 mg/kg; ED50 (Mus musculus [3]): 0.2 mg/kg; ED50 (Mus musculus [6]): 5.1 mg/kg; EC50 (Oryctolagus cuniculus): 4 nM; IC50 [7]: 70 nM
COc1ccc(C2CC(=O)N(Cc3ccc(N)cc3)C2)cc1OC1CCCC1 (stereo not given)	52 nM	0.5 mg/kg	
COc1ccc([C@H]2CNC(=O)C2)cc1OC1CCCC1 [S-ROLIPRAM]		0.2 mg/kg	ED50 (Cavia porcellus [2]): 2 mg/kg; ED50 (Mus musculus [8]): > 10 mg/kg
COc1ccc([C@]2(C#N)CC[C@@H](C(=O)O)CC2)cc1OC1CCCC1 (stereo in doubt; 1) [CILOMILAST]		1.8 mg/kg	ED50 (Mus musculus [9]): 2.3 mg/kg; ED50 (Mus musculus [6]): 4.9 mg/kg; EC50 (Oryctolagus cuniculus): 800 nM; ED50 (Canis familiaris [10]): 4.6 mg/kg; IC50 (Homo sapiens): 110 nM
COc1ccc(C2CCC(=O)C2)cc1OC1CCCC1 (stereo not given)	500 nM		

Reference: ChEMBL document CHEMBL1131490, “1,4-Cyclohexanecarboxylates: potent and selective inhibitors of phosophodiesterase 4 for the treatment of asthma” (J Med Chem, 1998)
